Article PMC12977181 (Journal of natural products, 2025)
“Also recorded” adds a separate entry of the source. Read-outs that look alike come from different tables or passages of the source.

Tests used:
[1] = test system: p-eIF2α; assay: Immunocytochemistry of p-eIF2α in primary mouse DRGs; type: cell-based; settings: approximately 16 h, vs vehicle (0.01% DMSO)
Outline: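 Primary mouse DRG neurons were cultured overnight in Neurobasal A, then exposed for ~16 h to test compounds (30–1000 nM) or 0.01% DMSO. Cells were formalin-fixed, blocked in 10% goat serum with 0.1% Triton X-100, and immunostained for p-eIF2α (Alexa 555) and peripherin (Alexa 488) with DAPI. p-eIF2α was quantified as mean gray intensity in peripherin-positive neurons. One-way ANOVA with Tukey's test; mean ± SEM.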

[2] = test system: mice with neuropathic pain; settings: through σ2R/TMEM97; cited from earlier work
[3] = test system: HEK293 cells; assay: Cytotoxicity in HEK293 cells, resazurin reduction assay; type: cell-based; settings: 24 h; for cell death at 30 μM: resazurin (Figure 7A); for LD50: 0.03-30 μM, logarithmic nonlinear regression curve (Figure 7B)
[4] = test system: hiPSC-derived nociceptors; assay: Multiwell microelectrode array; type: cell-based, human
[5] = test system: primary mouse DRG neurons; assay: Functional calcium imaging in primary mouse DRG neurons; type: cell-based; settings: 10 μM Ver E
Outline: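 DRGs from an 18-week-old male Nestin-Cre × Cre-dependent GCaMP6f mouse were digested with papain (15 IU/mL) plus collagenase (2.25 mg/mL) at 37 °C for 20 min and plated at 450,000–500,000 cells/mL in Neurobasal A. Imaging ran 24 h later with FITC optics. Maximum fluorescence was taken during direct 10 μM exposure and during SOCE, against 0.1% DMSO vehicle. Unpaired two-tailed t tests; SEM; n = cells.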

[6] = test system: HEK293 cells; settings: cited from earlier work
[7] = test system: breast cancer cell lines; settings: cited from earlier work

Compound: OCCCN1CCC2CC1c1cc(-c3ccc(C(F)(F)F)cc3)ccc12 (stereo not shown) [FEM-1689, reference compound]
- p-eIF2α expression (mean gray intensity), in words ([1]; FEM-1689 30 nM): marked reduction
- analgesic effect, in words [2]: drives analgesic responses

Compound: C#CCCC[C@H]1OC(=O)[C@H](C(C)C)N(C)C(=O)[C@@H]2CCCN2C(=O)[C@H]([C@@H](C)CC)OC(=O)[C@H]([C@@H](C)CC)N(C)C(=O)[C@H]([C@@H](C)CC)NC(=O)[C@H]1C [Ver E, veraguamide E]
- p-eIF2α levels (mean gray intensity), in words ([1]; Ver E 100 nM): No observable differences
- p-eIF2α levels (mean gray intensity), in words ([1]; Ver E 1000 nM): No observable differences
- cytotoxicity, in words ([3]; 0.03 μM to 30 μM, resazurin): no evidence of cytotoxicity
- cell death at 30 μM [3]: no cytotoxicity
- LD50 ([3]; resazurin): no detectable LD50
- neuronal activity at 24 h, in words ([4]; 30 μM, 37 °C, 24-h time point): returning to baseline
- effect on activity at 42 °C (heat ramp 37 to 42 °C), in words ([4]; 42 °C, Ver E vs vehicle (DMSO)): no significant effect; also recorded: nonsignificant decrease
- Maximum fluorescence during the SOCE response (mean) ([5]; 0.1% DMSO, max ΔF/F0, after reintroduction of extracellular Ca2+, vehicle mean = 2.126, no significant difference): 1.929
- DRG excitability during coapplication with thapsigargin, in words ([5]; compared to thapsigargin alone, P < 0.01): significantly increased DRG excitability
- SOCE response, in words ([5]; upon reintroduction of extracellular Ca2+): no significant change

Compound: C[C@@H]1CC[C@@]2(OC1)O[C@H]1[C@@H](O)[C@H]3[C@@H]4CC[C@H]5C[C@@H](O[C@@H]6O[C@H](CO)[C@H](O[C@@H]7O[C@H](CO)[C@@H](O)[C@H](O[C@@H]8OC[C@@H](O)[C@H](O)[C@H]8O)[C@H]7O[C@@H]7O[C@H](CO)[C@H](O)[C@H](O[C@@H]8O[C@H](CO)[C@@H](O)[C@H](O)[C@H]8O)[C@H]7O)[C@H](O)[C@H]6O)[C@H](O)C[C@]5(C)[C@H]4CC[C@]3(C)[C@H]1[C@@H]2C [digitonin, reference compound]
- cell death at 30 μM [3]: 100%
- LD50 ([3]; resazurin): 9.68 µM

Compound: veraguamide C
- cytotoxicity, in words [6]: nontoxic
- cytotoxicity, in words [7]: mild cytotoxicity
